33 compounds from ChEMBL document CHEMBL5321232, “Synthesis and biological evaluation of dual MDM2/XIAP inhibitors based on the tetrahydroquinoline scaffold” (Eur J Med Chem, 2023) can be followed below.

For test [1], the system named is CWR22R. The test is described as follows: Antiproliferative activity against human 22Rv1 cells assessed as inhibition of cell growth incubated for 72 hrs by MTS assay. The test is classed as functional, cell-based. The conditions noted are these: 22Rv1, 72 h. The gist of the method:
(§1)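 Cells seeded at 3,000–8,000 per well according to growth rate and incubated overnight. They were then exposed to compounds over 3 nM–100 μM for 72 h, four replicates per concentration. MTS added, 1.5 h in the dark at 37 °C, absorbance read at 490 nm. IC50 normalized to untreated cells and fitted by nonlinear regression.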
In general terms: Tetrazolium dyes change colour on reduction, which living cells bring about.

Test [2] concerns A-375. The test can be described thus: Antiproliferative activity against human A-375 cells assessed as inhibition of cell growth incubated for 72 hrs by MTS assay. The settings on record: A-375, 72 h.
Test [3] concerns MDA-MB-231. The test is described as follows: Antiproliferative activity against human MDA-MB-231 cells assessed as inhibition of cell growth incubated for 72 hrs by MTS assay. The conditions noted are these: MDA-MB-231, 72 h. The test is classed as functional, cell-based. The gist of the method:
as §1

Test [4] can be described thus: Antiproliferative activity against human EU-1 cells assessed as inhibition of cell growth incubated for 44 hrs by WST assay. The test is classed as functional, cell-based. The conditions noted are these: EU-1, 44 h. The essentials: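 Pediatric ALL-derived EU-1 cells grown in RPMI 1640 with 10% FBS, 2 mmol/L L-glutamine and penicillin/streptomycin at 37 °C, 5% CO2. Compounds given at graded concentrations for 44 h. WST (25 μg/well) then added for a further 4 h. OD read at 450 nm against a 620 nm reference, with cell-free wells for background.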

Test [5] has as its system CWR22R. The test is described as follows: Inhibition of colony formation in human 22Rv1 cells assessed as reduction in number of clonogenic cells incubated for 14 days and subsequent media replacement with compound for every 3 days by crystal violet staining based microscopic analysis. The settings on record: dose 1-10 µM, time 14.0 day. It counts as functional, cell-based. The gist of the method: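 22Rv1 cells in log phase were seeded at 2,000 per well and incubated 72 h. They were then treated with 1, 5 or 10 μM for 14 days, with medium ± compound renewed every 3 days. Colonies were fixed in cold methanol, stained with 0.5% crystal violet and counted microscopically. Run in triplicate; area expressed relative to vehicle (100%) as mean ± SEM of three biological replicates.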

SMILES strings stand for the structures.

A word on the IC50: it is the concentration that gives 50% inhibition.

As for `CN(C)c1cccc(NS(=O)(=O)c2ccc3c(c2)C2OCCC2C(C2CCCCC2)N3)c1` (configuration not stated), the IC50 in test [1] is more than 10000 nM; in test [2] it was 1800 nM; in test [3], 1100 nM; in test [4], 4000 nM.

For `CC(=O)c1ccc(NS(=O)(=O)c2ccc3c(c2)C2OCCC2C(c2ccc(C(=O)C(C)C)cc2)N3)cc1` (configuration not stated), the IC50 in test [1] came to 3300 nM; in test [2] it was 2000 nM; in test [3] it was 2100 nM; in test [4], 1500 nM.

With `CC(=O)c1cccc(NS(=O)(=O)c2ccc3c(c2)C2OCCC2C(c2ccc4c(c2)CCO4)N3)c1` (configuration not stated), the IC50 in test [1] is 6300 nM; in test [2] it was 1300 nM; in test [3], 1100 nM; in test [4], 7200 nM.

On to `CCc1cccc(NS(=O)(=O)c2ccc3c(c2)C2OCCC2C(c2ccc(C(=O)C(C)C)cc2)N3)c1` (configuration not stated), for which the IC50 was determined as 1100 nM in test [1], 3200 nM in test [2], 1500 nM in test [3] and 2100 nM in test [4].

Take `CC(C)C(=O)c1ccc(C2Nc3ccc(S(=O)(=O)Nc4ccc5c(c4)OCO5)cc3C3OCCC23)cc1` (configuration not stated): the IC50 in test [1] was determined as 7900 nM; in test [2], 5900 nM; in test [3], 3300 nM; in test [4], 5300 nM.

In the case of `CC(C)C(=O)c1ccc(C2Nc3ccc(S(=O)(=O)Nc4ccc5c(c4)COC5=O)cc3C3OCCC23)cc1` (configuration not stated), the IC50 was more than 10000 nM in test [2], 3800 nM in test [3] and 3800 nM in test [4].

`Cc1ccc(NS(=O)(=O)c2ccc3c(c2)C2OCCC2C(c2ccc(C(=O)C(C)C)cc2)N3)cc1C` (configuration not stated): the IC50 in test [1] is 5300 nM; in test [2], 2200 nM; in test [3] it was 2200 nM; in test [4] it was 500 nM. In test [5], the inhibition entry is “Dose-Dependent Effect”.

On to `Cc1cc(NS(=O)(=O)c2ccc3c(c2)C2OCCC2C(C2CCCCC2)N3)ccc1C(F)(F)F` (configuration not stated), for which the IC50 in test [2] is more than 10000 nM; in test [3], more than 10000 nM; in test [4], 3300 nM.

On to `O=S(=O)(Nc1ccc(Br)c(Br)c1)c1ccc2c(c1)C1OCCC1C(C1CCCCC1)N2` (configuration not stated), for which the concentration for half-maximal inhibition (IC50) in test [2] is more than 10000 nM; in test [3], more than 10000 nM; in test [4], 5100 nM.

In the case of `CC(=O)c1cccc(NS(=O)(=O)c2ccc3c(c2)C2OCCC2C(c2ccccc2)N3)c1` (configuration not stated), the IC50 is more than 10000 nM in test [1], 900 nM in test [2], 900 nM in test [3] and 1300 nM in test [4].

`CC(=O)c1cccc(NS(=O)(=O)c2ccc3c(c2)C2OCCC2C(C2CCCCC2)N3)c1` (configuration not stated): the IC50 is more than 10000 nM in test [1], 1100 nM in test [2], 1000 nM in test [3] and 1500 nM in test [4].

For `CC1CCC(NS(=O)(=O)c2ccc3c(c2)C2OCCC2C(C2CCCCC2)N3)CC1` (configuration not stated), the IC50 in test [1] is more than 10000 nM; in test [2], 7500 nM; in test [3], 2400 nM; in test [4] it was 1900 nM.

Take `CC(=O)c1cccc(NS(=O)(=O)c2ccc3c(c2)C2OCCC2C(c2ccc(C(C)C)cc2)N3)c1` (configuration not stated): the IC50 in test [1] was more than 10000 nM; in test [2] it was 1900 nM; in test [3], 600 nM; in test [4], 600 nM.

As to `CC(=O)c1cccc(S(=O)(=O)Nc2ccc3c(c2)C2OCCC2C(c2ccc(C(=O)C(C)C)cc2)N3)c1` (configuration not stated), the IC50 was 7700 nM in test [1], 4700 nM in test [2], 2000 nM in test [3] and 700 nM in test [4].

Consider `Cc1ccc(NS(=O)(=O)c2ccc3c(c2)C2OCCC2C(C2CCOCC2)N3)cc1C` (configuration not stated), for which the IC50 in test [1] is more than 10000 nM; in test [2], 12100 nM; in test [3], 3000 nM; in test [4] it was 1600 nM.

Consider `CC(=O)N1CCC(C2Nc3ccc(S(=O)(=O)Nc4ccc(C)c(C)c4)cc3C3OCCC32)CC1` (configuration not stated), for which the IC50 in test [2], in test [3] and in test [4] was more than 10000 nM throughout.

Regarding `Cc1ccc(NS(=O)(=O)c2ccc3c(c2)C2OCCC2C(C2CCN(C(=O)OC(C)(C)C)CC2)N3)cc1C` (configuration not stated), the IC50 is more than 10000 nM in test [1], 700 nM in test [2], 1100 nM in test [3] and 1400 nM in test [4].

Regarding `O=S(=O)(Nc1ccccc1)c1ccc2c(c1)C1OCCC1C(C1CCCCC1)N2` (configuration not stated), the IC50 is more than 10000 nM in test [2], more than 10000 nM in test [3] and 2600 nM in test [4].

Consider `CC(C)C(=O)c1ccc(C2Nc3ccc(S(=O)(=O)Nc4cccc(N(C)C)c4)cc3C3OCCC23)cc1` (configuration not stated), for which the IC50 amounted to 700 nM in test [1], 900 nM in test [2], 1600 nM in test [3] and 7500 nM in test [4].

Regarding `O=S(=O)(Nc1ccc(C(F)(F)F)c(C(F)(F)F)c1)c1ccc2c(c1)C1OCCC1C(C1CCCCC1)N2` (configuration not stated), the IC50 in test [2], in test [3] and in test [4] was more than 10000 nM each time.

With `CCC(=O)c1cccc(NS(=O)(=O)c2ccc3c(c2)C2OCCC2C(c2ccc(C(=O)C(C)C)cc2)N3)c1` (configuration not stated), the IC50 was found to be 3500 nM in test [1], 1300 nM in test [2], 1900 nM in test [3] and 1500 nM in test [4].

As for `Cc1ccc(NS(=O)(=O)c2ccc3c(c2)C2OCCC2C(C2CCCCC2)N3)cc1C` (configuration not stated), the IC50 in test [1] was more than 10000 nM; in test [2], 9800 nM; in test [3] it was 5700 nM; in test [4], 800 nM.

Consider `O=S(=O)(Nc1ccc(Cl)c(Cl)c1)c1ccc2c(c1)C1OCCC1C(C1CCCCC1)N2` (configuration not stated), for which the concentration for half-maximal inhibition (IC50) in test [2] was more than 10000 nM; in test [3] it was more than 10000 nM; in test [4], 1800 nM.

`Cc1ccc(S(=O)(=O)Nc2ccc3c(c2)C2OCCC2C(c2ccc(C(=O)C(C)C)cc2)N3)cc1C` (configuration not stated): the IC50 amounted to 4000 nM in test [1], 2500 nM in test [2], 1300 nM in test [3] and 600 nM in test [4].

Turning to `CC(=O)c1cccc(NS(=O)(=O)c2ccc3c(c2)C2OCCC2C(c2cccc(C(C)=O)c2)N3)c1` (configuration not stated), the IC50 was more than 10000 nM in test [1], 2500 nM in test [2], 2200 nM in test [3] and 1000 nM in test [4].

Regarding `CN[C@@H](C)C(=O)N[C@H](C(=O)N1CCC[C@H]1C(=O)Nc1snnc1-c1ccccc1)C1CCCCC1` [GDC-0152], the IC50 in test [4] worked out at 800 nM.

Take `CC(C)C(=O)c1ccc(C2Nc3ccc(S(=O)(=O)Nc4cccc(C(C)(C)C)c4)cc3C3OCCC23)cc1` (configuration not stated): the IC50 in test [1] stood at 1300 nM; in test [2], 5100 nM; in test [3], 2000 nM; in test [4], 6200 nM.

For the compound `CC(C)C(=O)c1ccc(C2Nc3ccc(S(=O)(=O)Nc4cccc(C(C)C)c4)cc3C3OCCC23)cc1` (configuration not stated), the IC50 in test [1] was found to be 2100 nM; in test [2], 2200 nM; in test [3] it was 1100 nM; in test [4] it was 6500 nM.

Take `Cc1ccc(NS(=O)(=O)c2ccc3c(c2)C2OCCC2C(c2ccc4c(c2)CCO4)N3)cc1C` (configuration not stated): the IC50 in test [1] was more than 10000 nM; in test [2], 4600 nM; in test [3] it was 3200 nM; in test [4], more than 10000 nM.

`Cc1ccc(NS(=O)(=O)c2ccc3c(c2)C2OCCC2C(c2c[nH]c4ccccc24)N3)cc1C` (configuration not stated): the results for the IC50 in test [2], in test [3] and in test [4] were more than 10000 nM, more than 10000 nM and 9200 nM, respectively.

Turning to `CC(C)[C@@H](CS(=O)(=O)C(C)C)N1C(=O)[C@@](C)(CC(=O)O)C[C@H](c2cccc(Cl)c2)[C@H]1c1ccc(Cl)cc1` [NAVTEMADLIN], the IC50 in test [1] is 300 nM; in test [2] it was 600 nM; in test [3] it was more than 10000 nM; in test [4], 900 nM.

In the case of `O=S(=O)(Nc1ccc2c(c1)CCCC2)c1ccc2c(c1)C1OCCC1C(C1CCCCC1)N2` (configuration not stated), the IC50 is more than 10000 nM in test [1], more than 10000 nM in test [2], 2200 nM in test [3] and 2300 nM in test [4].

Consider `CC(=O)Nc1ccc(C2Nc3ccc(S(=O)(=O)Nc4ccc(C)c(C)c4)cc3C3OCCC23)cc1` (configuration not stated), for which the IC50 is more than 10000 nM in test [1], 8100 nM in test [2], 5100 nM in test [3] and 4500 nM in test [4].
